Source: ChEMBL document CHEMBL3352714, “Synthesis, in Vitro Covalent Binding Evaluation, and Metabolism of (14)C-Labeled Inhibitors of 11β-HSD1” (ACS Med Chem Lett, 2014)
Blank lines part the entries; values can stand above or below the compound they belong to.

Assays:
Liver microsome [1] = assay: Oxidative metabolism in human liver microsomes assessed as protein covalent binding measured per mg protein at 10 uM after 1 hr in presence of NADPH
Liver microsome [2] = assay: Oxidative metabolism in human liver microsomes assessed as protein covalent binding measured per mg protein at 10 uM after 1 hr in presence of NADPH
[3] = Drug metabolism in human hepatocytes assessed as total turnover after 2 hrs by LC-MS/MS-radiometric analysis; assay type: ADME, cell-based, Hepatocyte; conditions: read-out: Drug metabolism
In short: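 14C-labeled compound incubated with human hepatocytes. Parent and radiolabeled metabolites were analyzed by tandem LC–MS/MS with radiometric detection and expressed as % of administered dose.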

[4] = Oral bioavailability in cynomolgus monkey at 2 mg/kg; assay type: ADME, organism-based, Macaca fascicularis; conditions: in vivo
In short: (§1)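 Oral dose 2.0 mg/kg. Rat and dog received a solution in 15% HPβCD in Ora-Plus. Cynomolgus monkey received a suspension in 1% Tween 80 and 1% methylcellulose (4000 cps) in deionized water. Values are averages of three animals; iv reference dose was 0.5 mg/kg.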

[5] = Cmax in cynomolgus monkey at 2 mg/kg, po; assay type: ADME, organism-based, Macaca fascicularis; parameters: dose 2 mg/kg, route oral; conditions: in vivo; in short: as §1
[6] = Half life in cynomolgus monkey at 0.5 mg/kg, iv; assay type: ADME, organism-based, Macaca fascicularis; parameters: dose 0.5 mg/kg, route intravenous; conditions: in vivo
In short: (§2)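 Intravenous dose 0.5 mg/kg, formulated in 10% N,N-dimethylacetamide, 10% ethanol, 40% propylene glycol and 40% water. Values are averages of three animals per species.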

[7] = Half life in dog at 0.5 mg/kg, iv; assay type: ADME, organism-based, Canis lupus familiaris; parameters: dose 0.5 mg/kg, route intravenous; conditions: in vivo; in short: as §2
Cynomolgus monkey = conditions: Macaca fascicularis; at 10 mg/kg
[8] = Cmax in rat at 2 mg/kg, po; assay type: ADME, organism-based; parameters: dose 2 mg/kg, route oral; conditions: in vivo; in short: as §1
[9] = Clearance in dog at 0.5 mg/kg, iv; assay type: ADME, organism-based, Canis lupus familiaris; parameters: dose 0.5 mg/kg, route intravenous; conditions: in vivo; in short: as §2
[10] = Half life in rat at 0.5 mg/kg, iv; assay type: ADME, organism-based; parameters: dose 0.5 mg/kg, route intravenous; conditions: in vivo; in short: as §2
[11] = Clearance in cynomolgus monkey at 0.5 mg/kg, iv; assay type: ADME, organism-based, Macaca fascicularis; parameters: dose 0.5 mg/kg, route intravenous; conditions: in vivo; in short: as §2
[12] = Clearance in rat at 0.5 mg/kg, iv; assay type: ADME, organism-based; parameters: dose 0.5 mg/kg, route intravenous; conditions: in vivo; in short: as §2
[13] = Volume of distribution at steady state in dog at 0.5 mg/kg, iv; assay type: ADME, organism-based, Canis lupus familiaris; parameters: dose 0.5 mg/kg, route intravenous; conditions: in vivo, read-out: Vdss; in short: as §2
[14] = Cmax in dog at 2 mg/kg, po; assay type: ADME, organism-based, Canis lupus familiaris; parameters: dose 2 mg/kg, route oral; conditions: in vivo; in short: as §1
[15] = Oral bioavailability in rat at 2 mg/kg; assay type: ADME, organism-based; conditions: in vivo; in short: as §1
[16] = Oral bioavailability in dog at 2 mg/kg; assay type: ADME, organism-based, Canis lupus familiaris; conditions: in vivo; in short: as §1
[17] = Volume of distribution at steady state in rat at 0.5 mg/kg, iv; assay type: ADME, organism-based; parameters: dose 0.5 mg/kg, route intravenous; conditions: in vivo, read-out: Vdss; in short: as §2
[18] = Volume of distribution at steady state in cynomolgus monkey at 0.5 mg/kg, iv; assay type: ADME, organism-based, Macaca fascicularis; parameters: dose 0.5 mg/kg, route intravenous; conditions: in vivo, read-out: Vdss; in short: as §2

SMILES: c1ccc2ccccc2c1
PB (Liver microsome [1]): 420 pmol

SMILES: C[C@](O)(c1ccc(C(=O)N(C2CC2)[C@H]2CC[C@](CO[14C](N)=O)(c3ccc(F)cc3)CC2)cc1)C(F)(F)F
PB (Liver microsome [1]): 15 pmol | PB (Liver microsome [2]): 15 pmol

SMILES: C[C@](O)(c1ccc(C(=O)N(C2CC2)[C@H]2CC[C@](COC(N)=O)(c3ccc(F)cc3)CC2)cc1)C(F)(F)F (mixture of isomers)
bioavailability [4]: 38% | Cmax [5]: 211 ng/mL | half-life [6]: 27 h | half-life [7]: 78 h | inhibition (Cynomolgus monkey): Dose-dependent effect | Cmax [8]: 1130 ng/mL | clearance [9]: 0.2 mL/min/kg | half-life [10]: 43 h | clearance [11]: 0.483 mL/min/kg | clearance [12]: 0.683 mL/min/kg | Vd [13]: 1.2 L/kg | Cmax [14]: 1840 ng/mL | bioavailability [15]: 72% | bioavailability [16]: 88% | Vd [17]: 2.3 L/kg | Vd [18]: 1 L/kg

Further lines, results first:

PB (Liver microsome [1]): 70 pmol | PB (Liver microsome [2]): 70 pmol
SMILES: C[C@@H]1CN(CC2(C(N)=O)CC2)[14CH2][14CH2]N1S(=O)(=O)c1ccc([C@](C)(O)C(F)(F)F)cc1

PB (Liver microsome [1]): 370 pmol | PB (Liver microsome [2]): 370 pmol | metabolised at 2 h [3]: 9.8%
SMILES: C[C@](O)(c1ccc(S(=O)(=O)c2ccc([14C]#N)cc2Cl)cc1)C(F)(F)F
